ChEMBL document CHEMBL1153559, “Role of a sodium-dependent symporter homologue in the thermosensitivity of beta-lactam antibiotic resistance and cell wall composition in Staphylococcus aureus” (2008)
≈ marks a conversion by molar mass, not a printed value. Bridge positions count the residues as written; N and C are the ends. Square brackets hold non-standard residues; d marks the D form. Peptide text beside a SMILES is read from it. * marks the point of attachment. Ileψ(thiazoline)Cys = CC[C@H](C)[C@H](N)C1=N[C@H](C(=O)*)CS1; dOrn = NCCC[C@@H](N)C(=O)O

Tests used:
Type in all cases: functional
Staphylococcus aureus [1] = test: Antimicrobial activity against methicillin-resistant Staphylococcus aureus COL at 42 degC by population analysis method
Summary of the method: (§1)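 Population analysis: S. aureus cultures were grown overnight in TSB, then plated at different cell concentrations on agar containing twofold serial methicillin concentrations. Colonies were counted after 48 h of incubation at 37 or 42°C, giving a methicillin resistance profile.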

Staphylococcus aureus [2] = test: Antimicrobial activity against methicillin-resistant Staphylococcus aureus COL at 37 degC by population analysis method; summary of the method: as §1
Staphylococcus aureus [3] = test: Antimicrobial activity against methicillin-resistant Staphylococcus aureus COL transposon mutant C245 harboring Tn551 gene at 42 degC by population analysis method; summary of the method: as §1
Staphylococcus aureus [4] = test: Antimicrobial activity against SCCmec type 1 methicillin-resistant Staphylococcus aureus COL D19455 expressing symporter gene smr1 at 42 degC incubated for 24 hrs by E-test; settings: COL D19455, 24 h
Staphylococcus aureus [5] = test: Antimicrobial activity against SCCmec type 1 methicillin-resistant Staphylococcus aureus COL 404 expressing symporter gene smr1 at 42 degC incubated for 24 hrs by E-test; settings: COL 404, 24 h
Staphylococcus aureus [6] = test: Antimicrobial activity against SCCmec type 1 methicillin-resistant Staphylococcus aureus COL RUSA11 expressing symporter gene smr1 at 37 degC incubated for 24 hrs by E-test; settings: COL RUSA11, 24 h
Staphylococcus aureus [7] = test: Antimicrobial activity against SCCmec type 1 methicillin-resistant Staphylococcus aureus COL 319 expressing symporter gene smr1 at 42 degC incubated for 24 hrs by E-test; settings: COL 319, 24 h
Staphylococcus aureus [8] = test: Antimicrobial activity against SCCmec type 1 methicillin-resistant Staphylococcus aureus COL 319-T1 expressing symporter gene smr1 at 42 degC incubated for 24 hrs by E-test; settings: COL 319-T1, 24 h
Staphylococcus aureus [9] = test: Antimicrobial activity against SCCmec type 3 methicillin-resistant Staphylococcus aureus COL 301-T6 expressing symporter gene smr1 at 42 degC incubated for 24 hrs by E-test; settings: COL 301-T6, 24 h
Staphylococcus aureus [10] = test: Antimicrobial activity against SCCmec type 1 methicillin-resistant Staphylococcus aureus COL D19455 expressing symporter gene smr1 at 37 degC incubated for 24 hrs by E-test; settings: COL D19455, 24 h
Staphylococcus aureus [11] = test: Antimicrobial activity against SCCmec type 1 methicillin-resistant Staphylococcus aureus COL 404 expressing symporter gene smr1 at 37 degC incubated for 24 hrs by E-test; settings: COL 404, 24 h
Staphylococcus aureus [12] = test: Antimicrobial activity against SCCmec type 3 methicillin-resistant Staphylococcus aureus COL 301 expressing symporter gene smr1 at 42 degC incubated for 24 hrs by E-test; settings: COL 301, 24 h
Staphylococcus aureus [13] = test: Antimicrobial activity against SCCmec type 4 methicillin-resistant Staphylococcus aureus COL MW2-T expressing symporter gene smr1 at 42 degC incubated for 24 hrs by E-test
Staphylococcus aureus [14] = test: Antimicrobial activity against SCCmec type 1 methicillin-resistant Staphylococcus aureus COL RUSA11-T3 expressing symporter gene smr1 at 42 degC incubated for 24 hrs by E-test; settings: COL RUSA11-T3, 24 h
Staphylococcus aureus [15] = test: Antimicrobial activity against SCCmec type 4 methicillin-resistant Staphylococcus aureus COL MW2 expressing symporter gene smr1 at 42 degC incubated for 24 hrs by E-test; settings: COL MW2, 24 h
Staphylococcus aureus [16] = test: Antimicrobial activity against SCCmec type 3 methicillin-resistant Staphylococcus aureus COL 301 expressing symporter gene smr1 at 37 degC incubated for 24 hrs by E-test; settings: COL 301, 24 h
Staphylococcus aureus [17] = test: Antimicrobial activity against SCCmec type 1 methicillin-resistant Staphylococcus aureus COL E2125-T2 expressing symporter gene smr1 at 42 degC incubated for 24 hrs by E-test; settings: COL E2125-T2, 24 h
Staphylococcus aureus [18] = test: Antimicrobial activity against SCCmec type 3 methicillin-resistant Staphylococcus aureus COL 301-T6 expressing symporter gene smr1 at 37 degC incubated for 24 hrs by E-test; settings: COL 301-T6, 24 h
Staphylococcus aureus [19] = test: Antimicrobial activity against SCCmec type 1 methicillin-resistant Staphylococcus aureus COL D19455-T2 expressing symporter gene smr1 at 42 degC incubated for 24 hrs by E-test; settings: COL D19455-T2, 24 h
Staphylococcus aureus [20] = test: Antimicrobial activity against SCCmec type 1 methicillin-resistant Staphylococcus aureus COL 319 expressing symporter gene smr1 at 37 degC incubated for 24 hrs by E-test; settings: COL 319, 24 h
Staphylococcus aureus [21] = test: Antimicrobial activity against SCCmec type 1 methicillin-resistant Staphylococcus aureus COL E3005 expressing symporter gene smr1 at 42 degC incubated for 24 hrs by E-test; settings: COL E3005, 24 h
Staphylococcus aureus [22] = test: Antimicrobial activity against SCCmec type 1 methicillin-resistant Staphylococcus aureus COL RUSA11-T3 expressing symporter gene smr1 at 37 degC incubated for 24 hrs by E-test; settings: COL RUSA11-T3, 24 h
Staphylococcus aureus [23] = test: Antimicrobial activity against SCCmec type 1 methicillin-resistant Staphylococcus aureus COL E2125 expressing symporter gene smr1 at 42 degC incubated for 24 hrs by E-test; settings: COL E2125, 24 h
Staphylococcus aureus [24] = test: Antimicrobial activity against SCCmec type 1 methicillin-resistant Staphylococcus aureus COL E2125 expressing symporter gene smr1 at 37 degC incubated for 24 hrs by E-test; settings: COL E2125, 24 h
Staphylococcus aureus [25] = test: Antimicrobial activity against SCCmec type 4 methicillin-resistant Staphylococcus aureus COL MW2 expressing symporter gene smr1 at 37 degC incubated for 24 hrs by E-test; settings: COL MW2, 24 h
Staphylococcus aureus [26] = test: Antimicrobial activity against SCCmec type 1 methicillin-resistant Staphylococcus aureus COL E3005-T4 expressing symporter gene smr1 at 37 degC incubated for 24 hrs by E-test; settings: COL E3005-T4, 24 h
Staphylococcus aureus [27] = test: Antimicrobial activity against SCCmec type 1 methicillin-resistant Staphylococcus aureus COL E2125-T2 expressing symporter gene smr1 at 37 degC incubated for 24 hrs by E-test; settings: COL E2125-T2, 24 h
Staphylococcus aureus [28] = test: Antimicrobial activity against SCCmec type 1 methicillin-resistant Staphylococcus aureus COL 404-T3 expressing symporter gene smr1 at 37 degC incubated for 24 hrs by E-test; settings: COL 404-T3, 24 h
Staphylococcus aureus [29] = test: Antimicrobial activity against SCCmec type 1 methicillin-resistant Staphylococcus aureus COL RUSA11 expressing symporter gene smr1 at 42 degC incubated for 24 hrs by E-test; settings: COL RUSA11, 24 h
Staphylococcus aureus [30] = test: Antimicrobial activity against SCCmec type 1 methicillin-resistant Staphylococcus aureus COL C245Td expressing symporter gene smr1 at 42 degC incubated for 24 hrs by E-test
Staphylococcus aureus [31] = test: Antimicrobial activity against SCCmec type 1 methicillin-resistant Staphylococcus aureus COL D19455-T2 expressing symporter gene smr1 at 37 degC incubated for 24 hrs by E-test; settings: COL D19455-T2, 24 h
Staphylococcus aureus [32] = test: Antimicrobial activity against SCCmec type 1 methicillin-resistant Staphylococcus aureus COL E3005-T4 expressing symporter gene smr1 at 42 degC incubated for 24 hrs by E-test; settings: COL E3005-T4, 24 h
Staphylococcus aureus [33] = test: Antimicrobial activity against SCCmec type 4 methicillin-resistant Staphylococcus aureus COL MW2-T expressing symporter gene smr1 at 37 degC incubated for 24 hrs by E-test
Staphylococcus aureus [34] = test: Antimicrobial activity against SCCmec type 1 methicillin-resistant Staphylococcus aureus COL 319-T1 expressing symporter gene smr1 at 37 degC incubated for 24 hrs by E-test; settings: COL 319-T1, 24 h
Staphylococcus aureus [35] = test: Antimicrobial activity against SCCmec type 1 methicillin-resistant Staphylococcus aureus COL 404-T3 expressing symporter gene smr1 at 42 degC incubated for 24 hrs by E-test; settings: COL 404-T3, 24 h
Staphylococcus aureus [36] = test: Antimicrobial activity against SCCmec type 1 methicillin-resistant Staphylococcus aureus COL E3005 expressing symporter gene smr1 at 37 degC incubated for 24 hrs by E-test; settings: COL E3005, 24 h
Staphylococcus aureus [37] = test: Antimicrobial activity against SCCmec type 1 methicillin-resistant Staphylococcus aureus COL C245Td expressing symporter gene smr1 at 37 degC incubated for 24 hrs by E-test

CC[C@H](C)[C@H](N)C1=N[C@H](C(=O)N[C@@H](CC(C)C)C(=O)N[C@H](CCC(=O)O)C(=O)N[C@H](C(=O)N[C@H]2CCCCNC(=O)[C@H](CC(N)=O)NC(=O)[C@@H](CC(=O)O)NC(=O)[C@H](Cc3cnc[nH]3)NC(=O)[C@@H](Cc3ccccc3)NC(=O)[C@H]([C@@H](C)CC)NC(=O)[C@@H](CCCN)NC2=O)[C@@H](C)CC)CS1 [BACITRACIN] ({Ileψ(thiazoline)Cys}-L[dE]IK[dOrn]I[dF]H[dD]N; lactam 4-C)
MIC (Staphylococcus aureus [1]): 50 µg/mL (≈ 35.1 µM)
MIC (Staphylococcus aureus [2]): 50 µg/mL (≈ 35.1 µM)

N[C@@H]1CONC1=O [CYCLOSERINE]
MIC (Staphylococcus aureus [1]): 50 µg/mL (≈ 490 µM)
MIC (Staphylococcus aureus [2]): 50 µg/mL (≈ 490 µM)

C[C@@H]1O[C@@H]1P(=O)(O)O [FOSFOMYCIN]
MIC (Staphylococcus aureus [1]): 25 µg/mL (≈ 181 µM)
MIC (Staphylococcus aureus [2]): 50 µg/mL (≈ 362 µM)

COc1cccc(OC)c1C(=O)N[C@@H]1C(=O)N2[C@@H]1SC(C)(C)[C@@H]2C(=O)O [METHICILLIN]
MIC (Staphylococcus aureus [3]): 400 µg/mL (≈ 1050 µM)

Cc1onc(-c2ccccc2)c1C(=O)N[C@@H]1C(=O)N2[C@@H]1SC(C)(C)[C@@H]2C(=O)O [OXACILLIN]
MIC (Staphylococcus aureus [4]): 0.25 µg/mL (≈ 0.623 µM)
MIC (Staphylococcus aureus [5]): 1 µg/mL (≈ 2.49 µM)
MIC (Staphylococcus aureus [6]): 0.5 µg/mL (≈ 1.25 µM)
MIC (Staphylococcus aureus [7]): 0.75 µg/mL (≈ 1.87 µM)
MIC (Staphylococcus aureus [8]): > 256 µg/mL
MIC (Staphylococcus aureus [9]): 16 µg/mL (≈ 39.9 µM)
MIC (Staphylococcus aureus [10]): 1 µg/mL (≈ 2.49 µM)
MIC (Staphylococcus aureus [11]): > 256 µg/mL
MIC (Staphylococcus aureus [12]): 1 µg/mL (≈ 2.49 µM)
MIC (Staphylococcus aureus [13]): 0.75 µg/mL (≈ 1.87 µM)
MIC (Staphylococcus aureus [14]): 0.25 µg/mL (≈ 0.623 µM)
MIC (Staphylococcus aureus [15]): 0.75 µg/mL (≈ 1.87 µM)
MIC (Staphylococcus aureus [16]): > 256 µg/mL
MIC (Staphylococcus aureus [17]): 0.5 µg/mL (≈ 1.25 µM)
MIC (Staphylococcus aureus [18]): > 256 µg/mL
MIC (Staphylococcus aureus [19]): 0.25 µg/mL (≈ 0.623 µM)
MIC (Staphylococcus aureus [20]): > 256 µg/mL
MIC (Staphylococcus aureus [21]): 0.5 µg/mL (≈ 1.25 µM)
MIC (Staphylococcus aureus [22]): 4 µg/mL (≈ 9.96 µM)
MIC (Staphylococcus aureus [23]): 0.25 µg/mL (≈ 0.623 µM)
MIC (Staphylococcus aureus [24]): 1 µg/mL (≈ 2.49 µM)
MIC (Staphylococcus aureus [25]): 0.75 µg/mL (≈ 1.87 µM)
MIC (Staphylococcus aureus [26]): 12 µg/mL (≈ 29.9 µM)
MIC (Staphylococcus aureus [27]): 128 µg/mL (≈ 319 µM)
MIC (Staphylococcus aureus [28]): > 256 µg/mL
MIC (Staphylococcus aureus [29]): 0.19 µg/mL (≈ 0.473 µM)
MIC (Staphylococcus aureus [30]): > 256 µg/mL
MIC (Staphylococcus aureus [31]): 64 µg/mL (≈ 159 µM)
MIC (Staphylococcus aureus [32]): 0.38 µg/mL (≈ 0.947 µM)
MIC (Staphylococcus aureus [33]): 8 µg/mL (≈ 19.9 µM)
MIC (Staphylococcus aureus [34]): > 256 µg/mL
MIC (Staphylococcus aureus [35]): > 256 µg/mL
MIC (Staphylococcus aureus [36]): 1.5 µg/mL (≈ 3.74 µM)
MIC (Staphylococcus aureus [37]): > 256 µg/mL

CN(C)[C@@H]1C(O)=C(C(N)=O)C(=O)[C@@]2(O)C(O)=C3C(=O)c4c(O)cccc4[C@@](C)(O)[C@H]3C[C@@H]12 [TETRACYCLINE]
MIC (Staphylococcus aureus [1]): 100 µg/mL (≈ 225 µM)
MIC (Staphylococcus aureus [2]): 100 µg/mL (≈ 225 µM)

CN[C@H](CC(C)C)C(=O)N[C@H]1C(=O)N[C@@H](CC(N)=O)C(=O)N[C@H]2C(=O)N[C@H]3C(=O)N[C@H](C(=O)N[C@H](C(=O)O)c4cc(O)cc(O)c4-c4cc3ccc4O)[C@H](O)c3ccc(c(Cl)c3)Oc3cc2cc(c3O[C@@H]2O[C@H](CO)[C@@H](O)[C@H](O)[C@H]2O[C@H]2C[C@](C)(N)[C@H](O)[C@H](C)O2)Oc2ccc(cc2Cl)[C@H]1O [VANCOMYCIN]
MIC (Staphylococcus aureus [1]): 3 µg/mL (≈ 2.07 µM)
MIC (Staphylococcus aureus [2]): 1.5 µg/mL (≈ 1.04 µM)
